This note sets out measurements from ChEMBL document CHEMBL1125418, “Antimycobacterial activity of a series of pyrazinoic acid esters” (1992).

≈ marks a conversion by molar mass, not a printed value.

For test [1], the system named is Mycobacterium tuberculosis. As to the kind of experiment: In vitro activity against Mycobacterium. tuberculosis (strain type-BUR)at pH 6.6. It is filed as functional. Summed up:
(§1)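 Twofold serial dilutions (200–3.12 µg/mL) in 7H10 agar with 10% OADC enrichment at pH 6.6, in compartmented plates. Plates were stored at 4 °C and used within 24–48 h. A no-drug compartment served as control for each isolate. Plates were incubated for 4 weeks at 37 °C. MIC was the lowest concentration giving 99% (2 log) growth inhibition.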

Test [2] has as its system Mycobacterium tuberculosis. As to the kind of experiment: In vitro activity against Mycobacterium. tuberculosis (strain type-ATCC 35828)at pH 6.6. It is filed as functional. Summed up:
as §1

The subject of test [3] is Mycobacterium kansasii. The experiment in a line: In vitro activity against Mycobacterium. kansasii (strain type-SWK).at pH 5.8. Type of test: functional. Summed up:
(§2)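 Pyrazinamide-resistant isolate SWK tested on Middlebrook 7H10 agar plus 10% OADC adjusted to pH 5.8. Compartmented plates hold 2-fold dilutions from 200 to 3.12 µg/mL, prepared 24–48 h before use and kept at 4 °C, with a drug-free compartment. Incubation was 37 °C for 4 weeks. MIC is the lowest level causing 99% (2 log) growth inhibition.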

In test [4] the test system is Mycobacterium kansasii. The experiment in a line: In vitro activity against Mycobacterium. kansasii (strain type-SWK).at pH 6.6. Type of test: functional. Summed up: (§3)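 MIC for pyrazinamide-resistant isolate SWK by agar dilution in Middlebrook 7H10 with 10% OADC at pH 6.6. Serial 2-fold dilutions run 200–3.12 µg/mL in compartmented plates prepared 24–48 h in advance and stored at 4 °C. A drug-free control is included. Plates were held at 37 °C for 4 weeks. The endpoint is 99% (2 log) inhibition of growth.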

Test [5] deals with Mycobacterium tuberculosis. As to the kind of experiment: In vitro activity against Mycobacterium. tuberculosis (strain type-H37Rv) at pH 5.8. It is filed as functional. The settings on record: Mycobacterium tuberculosis; read-out: MIC.
Test [6] relates to Mycobacterium tuberculosis. As to the kind of experiment: In vitro activity against Mycobacterium. tuberculosis (strain type-ATCC 35828)at pH 5.8. Type of test: functional. Summed up:
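Middlebrook 7H10 agar plus 10% OADC at pH 5.8 in compartmented plates, with serial twofold dilutions from 200 to 3.12 µg/mL. Plates were prepared 24–48 h before use and stored at 4 °C. A drug-free compartment was included per isolate. Incubation was 37 °C for 4 weeks. MIC was the lowest level producing 99% (2 log) inhibition of growth.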

The test system of test [7] is Mycobacterium tuberculosis. The experiment in a line: In vitro activity against Mycobacterium. tuberculosis (strain type-BUR)at pH 5.8. It is filed as functional.
The subject of test [8] is Mycobacterium kansasii. As to the kind of experiment: In vitro activity against Mycobacterium. kansasii (strain type-SWK) […]. It is filed as functional.
For test [9], the system named is Mycobacterium tuberculosis. As to the kind of experiment: In vitro activity against Mycobacterium strain ATCC 35828 (Mycobacterium tuberculosis). Type of test: functional. Summed up:
(§4)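 Agar dilution in compartmented plates of Middlebrook 7H10 agar with 10% OADC, adjusted to pH 5.8 or pH 6.6. Twofold compound dilutions spanned 200–3.12 µg/mL. Plates were made 24–48 h ahead and held at 4 °C. MIC (µg/mL) was the lowest concentration giving 99% (2 log) growth inhibition.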

Test [10] concerns Mycobacterium tuberculosis. The experiment in a line: In vitro activity against Mycobacterium strain BAK (Mycobacterium tuberculosis). Type of test: functional. The settings on record: Mycobacterium tuberculosis; read-out: MIC.
In test [11] the test system is Mycobacterium tuberculosis. As to the kind of experiment: In vitro activity against Mycobacterium strain BUR (Mycobacterium tuberculosis). It is filed as functional. Summed up: as §4
Test [12] concerns Mycobacterium tuberculosis. The experiment in a line: In vitro activity against Mycobacterium strain CES (Mycobacterium tuberculosis). It is filed as functional. Summed up: as §4
The test system of test [13] is Mycobacterium tuberculosis. As to the kind of experiment: In vitro activity against Mycobacterium strain DOL (Mycobacterium tuberculosis). It is filed as functional.
Test [14] deals with Mycobacterium tuberculosis. As to the kind of experiment: In vitro activity against Mycobacterium strain DOU (Mycobacterium tuberculosis). It is filed as functional. Summed up: as §4
The subject of test [15] is Mycobacterium kansasii. The experiment in a line: In vitro activity against Mycobacterium. kansasii (strain type-SWK)at pH 6.6. Type of test: functional. Summed up:
as §3

In test [16] the test system is Mycobacterium kansasii. As to the kind of experiment: In vitro activity against Mycobacterium. kansasii (strain type-SWK)at pH 5.8. Type of test: functional. Summed up:
as §2

For test [17], the system named is Mycobacterium kansasii. As to the kind of experiment: In vitro activity against Mycobacterium strain SWK (Mycobacterium kansasii). Type of test: functional. Summed up: (§5)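 Agar dilution MIC against pyrazinamide-resistant clinical isolates on Middlebrook 7H10 agar with 10% OADC at pH 5.8 or pH 6.6. Serial 2-fold dilutions span 200–3.12 µg/mL in compartmented plates made 24–48 h ahead and stored at 4 °C. Each isolate has a drug-free control. Plates were incubated at 37 °C for 4 weeks. MIC is the lowest concentration giving 99% (2 log) growth inhibition.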

The subject of test [18] is Mycobacterium tuberculosis. The experiment in a line: (§6) In vitro activity against Mycobacterium. tuberculosis (strain type-H37Rv) at pH 6.6. Type of test: functional.
For test [19], the system named is Mycobacterium tuberculosis. The experiment in a line: In vitro activity against Mycobacterium strain ING (Mycobacterium tuberculosis). Type of test: functional. Summed up:
as §4

For test [20], the system named is Mycobacterium tuberculosis. As to the kind of experiment: In vitro activity against Mycobacterium strain LEL (Mycobacterium tuberculosis). Type of test: functional.
Test [21] has as its system Mycobacterium tuberculosis. The experiment in a line: In vitro activity against Mycobacterium strain MCQ (Mycobacterium tuberculosis). Type of test: functional. Summed up: as §4
Test [22] deals with Mycobacterium tuberculosis. As to the kind of experiment: In vitro activity against Mycobacterium strain SMA (Mycobacterium tuberculosis). It is filed as functional.
The test system of test [23] is Mycobacterium tuberculosis. As to the kind of experiment: In vitro activity against Mycobacterium strain WOO (Mycobacterium tuberculosis). Type of test: functional. Summed up: as §4
Test [24] concerns Mycobacterium tuberculosis. As to the kind of experiment: (§7) In vitro activity against Mycobacterium strain GLA (Mycobacterium tuberculosis).
The test system of test [25] is Mycobacterium tuberculosis. As to the kind of experiment: In vitro activity against Mycobacterium strain DUB (Mycobacterium tuberculosis). Type of test: functional.
In test [26] the test system is Mycobacterium kansasii. As to the kind of experiment: In vitro activity against Mycobacterium strain SCH (Mycobacterium kansasii). Type of test: functional. Summed up: as §5
For test [27], the system named is Mycobacterium tuberculosis. The experiment in a line: In vitro activity against Mycobacterium. tuberculosis (strain type-ATCC 35828) at pH 6.6. It is filed as functional. Summed up: as §1
The subject of test [28] is Mycobacterium tuberculosis. Described as §7. It is filed as functional.
For test [29], the system named is Mycobacterium kansasii. As to the kind of experiment: In vitro activity against Mycobacterium. kansasii (strain type-SWK) pH 6.6. Type of test: functional. Summed up: as §3
Test [30] deals with Mycobacterium tuberculosis. The description is as §6. It is filed as functional. Summed up:
as §1
This is another data set of the same source.

The mark [31] stands for this setting: Mycobacterium tuberculosis, read-out: MIC.

By MIC is commonly meant the smallest concentration in the dilution series that meets the test's criterion for growth inhibition. As for `O=C(Oc1ccc(-c2ccccc2)cc1)c1cnccn1`, the MIC in [1] came to 50 µg/mL (≈ 181 µM); in [2] it was 100 µg/mL (≈ 362 µM); in the test with Mycobacterium kansasii [3] it was 25 µg/mL (≈ 90.5 µM); in the test with Mycobacterium kansasii [4], 100 µg/mL (≈ 362 µM); in test [5] it was 6.25 µg/mL (≈ 22.6 µM); in test [6], 25 µg/mL (≈ 90.5 µM).
Turning to `O=C(OCCCl)c1cnccn1`, the results for the minimum inhibitory concentration (MIC) (in test [7] (setting [31]); with Mycobacterium kansasii [8]; in test [6]) were 6.25 µg/mL (≈ 33.5 µM), 25 µg/mL (≈ 134 µM) and 25 µg/mL (≈ 134 µM), respectively.
Turning to `C=CCOC(=O)c1cnccn1`, the MIC in [9] was 6.25 µg/mL (≈ 38.1 µM); in test [10], 3.12 µg/mL (≈ 19 µM); in [11], 6.25 µg/mL (≈ 38.1 µM); in test [7] it was 6.25 µg/mL (≈ 38.1 µM); in test [12], < 3.12 µg/mL; in test [13] (setting [31]) it was < 3.12 µg/mL. In addition, the MIC in [14] was 3.12 µg/mL (≈ 19 µM); in test [2], 200 µg/mL (≈ 1220 µM); against Mycobacterium kansasii [15], 12.5 µg/mL (≈ 76.1 µM); in the test on Mycobacterium kansasii [16] it was < 3.12 µg/mL; against Mycobacterium kansasii [17], 6.25 µg/mL (≈ 38.1 µM); in test [5], < 3.12 µg/mL. Besides, the MIC in test [18] (setting [31]) was 200 µg/mL (≈ 1220 µM); in test [19] it was 3.12 µg/mL (≈ 19 µM); in test [20] it was 3.12 µg/mL (≈ 19 µM); in [21] it was < 3.12 µg/mL; in test [22], 3.12 µg/mL (≈ 19 µM); in [23] it was 6.25 µg/mL (≈ 38.1 µM). Besides, the MIC (in test [24]; in [6]; in test [25]; with Mycobacterium kansasii [26]) was 6.25 µg/mL (≈ 38.1 µM) throughout.
As to `O=C(OCC(F)(F)F)c1cnccn1`, the MIC in test [9] came out at 25 µg/mL (≈ 121 µM); in test [10], 25 µg/mL (≈ 121 µM); in [11] it was 25 µg/mL (≈ 121 µM); in test [7] (setting [31]), 25 µg/mL (≈ 121 µM); in test [12], 12.5 µg/mL (≈ 60.6 µM); in test [13], 25 µg/mL (≈ 121 µM). Further, the MIC in [14] is 100 µg/mL (≈ 485 µM); in [27] it was > 200 µg/mL; in test [28] (setting [31]), 12.5 µg/mL (≈ 60.6 µM); in the test on Mycobacterium kansasii [16], 100 µg/mL (≈ 485 µM); against Mycobacterium kansasii [17], 200 µg/mL (≈ 970 µM); with Mycobacterium kansasii [29] it was > 200 µg/mL. Moreover, the minimum inhibitory concentration (MIC) in [30] worked out at 100 µg/mL (≈ 485 µM); in [5], 25 µg/mL (≈ 121 µM); in test [19], 25 µg/mL (≈ 121 µM); in [20] it was 50 µg/mL (≈ 243 µM); in test [21], 25 µg/mL (≈ 121 µM); in test [22], 25 µg/mL (≈ 121 µM). Also, the MIC (in test [23]; in test [6]; in [25] (setting [31]); against Mycobacterium kansasii [26]) was 25 µg/mL (≈ 121 µM) throughout.
Regarding `CCCOC(=O)c1cnccn1`, the minimal inhibitory concentration (MIC) in test [9] is 6.25 µg/mL (≈ 37.6 µM); in test [10], < 3.12 µg/mL; in test [11], < 3.12 µg/mL; in [7] (setting [31]), < 3.12 µg/mL; in [12], < 3.12 µg/mL; in test [13] (setting [31]), < 3.12 µg/mL. The minimal inhibitory concentration (MIC) in test [14] was < 3.12 µg/mL; in test [2], 25 µg/mL (≈ 150 µM); against Mycobacterium kansasii [3], < 3.12 µg/mL; against Mycobacterium kansasii [4] it was 12.5 µg/mL (≈ 75.2 µM); in test [28] it was 6.25 µg/mL (≈ 37.6 µM); in the test with Mycobacterium kansasii [17], 6.25 µg/mL (≈ 37.6 µM). The MIC in test [5] was < 3.12 µg/mL; in test [18] it was 25 µg/mL (≈ 150 µM); in test [19], < 3.12 µg/mL; in [20] (setting [31]), 6.25 µg/mL (≈ 37.6 µM); in [21], < 3.12 µg/mL; in test [22] (setting [31]), < 3.12 µg/mL. The minimal inhibitory concentration (MIC) is 6.25 µg/mL (≈ 37.6 µM) in test [6], < 3.12 µg/mL in test [25] (setting [31]) and 12.5 µg/mL (≈ 75.2 µM) in the test on Mycobacterium kansasii [26].
`O=C(Oc1c(F)c(F)c(F)c(F)c1F)c1cnccn1`: the MIC in test [2] is 100 µg/mL (≈ 345 µM); with Mycobacterium kansasii [3], 25 µg/mL (≈ 86.2 µM); against Mycobacterium kansasii [4], > 200 µg/mL; in [5], 12.5 µg/mL (≈ 43.1 µM); in test [18] (setting [31]) it was 100 µg/mL (≈ 345 µM); in [6] it was 12.5 µg/mL (≈ 43.1 µM).
In the case of `O=C(OC(C(F)(F)F)C(F)(F)F)c1cnccn1`, the minimal inhibitory concentration (MIC) stood at 100 µg/mL (≈ 365 µM) in test [7] (setting [31]) and 200 µg/mL (≈ 730 µM) in test [6].
